Experimental data published in ChEMBL document CHEMBL5107994, “Biphenyl scaffold for the design of NMDA-receptor negative modulators: molecular modeling, synthesis, and biological activity” (RSC Med Chem, 2022).
Active and inactive are the calls of the source. The calls are words filed in the database; no cut-off is given here.

Tests used:
[1] = biological target: T1, Glutamate NMDA receptor (Rattus norvegicus) (UniProt P35439+Q00959+Q00960+Q00961+Q62645+Q8VHN2+Q9R1M7); assay: Negative allosteric modulator activity at NMDA receptor in Wistar rat hippocampal CA1 neuronal membrane assessed as inhibition of NMDA and glycine induced current response by measuring maximum efficacy by whole-cell patch clamp technique; assay type: cell membranes; conditions: Hippocampal CA1 neurone, filed as negative allosteric modulator
Summary of the method: (§1)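 Acutely vibrodissociated CA1 pyramidal neurons from 13–18-day male Wistar rats, whole-cell recorded at –80 mV at room temperature. 100 μM NMDA + 10 μM glycine activated the receptors. Steady-state current block was measured across concentrations and fitted with the Hill equation for the concentration-inhibition relationship. At least four experiments, mean ± SD.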

[2] = tested on: Mus musculus; assay: Antidepressant activity in ICR (CD-1) mouse assessed as decrease in immobility time at 160 mg/kg, po and measured after 1 hr by forced swim test; assay type: functional, organism-based
Summary of the method: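 Adult male ICR (CD-1) mice, 20–25 g, n=10 per group, dosed orally 1 h before a one-day forced swim test. Solutions were prepared on the day. Each mouse swam 5 min in a cylinder with at least 20 cm of water at 24–26°C, with fresh water per animal, and was videotaped. Total immobility (passive floating) was compared with an […] saline/5% DMSO group by Mann-Whitney U-test.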

[3] = biological target: T1, Glutamate NMDA receptor (Rattus norvegicus); assay: Negative allosteric modulator activity at NMDA receptor in Wistar rat hippocampal CA1 neuronal membrane assessed as inhibition of NMDA and glycine induced current response at 30 uM by whole-cell patch clamp technique; assay type: cell membranes; conditions: Hippocampal CA1 neurone
Summary of the method: (§2)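 Male Wistar rats, 13–18 d old. CA1 pyramidal neurons isolated from hippocampal slices by vibrodissociation. Whole-cell patch clamp at room temperature, holding potential –80 mV, with 70–80% series-resistance compensation. Currents evoked by 100 μM NMDA plus 10 μM glycine. Percent block of the steady-state current measured at each compound concentration. Means ± SD from at least four experiments.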

[4] = biological target: Glutamate NMDA receptor; assay: Displacement of 3[H]ifenprodil from NMDA receptor in Wistar rat brain membrane incubated for 2 hrs by scintillation counting method; assay type: cell membranes
Summary of the method: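 Rat hippocampal membranes prepared in HEPES/Tris pH 7.6 buffers with repeated EDTA washes, stored in liquid nitrogen. Incubated with [3H]-ifenprodil (40 nM working-solution aliquot) for 2 h at room temperature. Nonspecific binding measured with 10 μM unlabeled ifenprodil. Test compounds over 10^-8 to 10^-3 M. Filtration on polyethyleneimine-soaked GF/B filters, then scintillation counting. Each concentration run in triplicate and averaged.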

[5] = biological target: Glutamate NMDA receptor; assay: Negative allosteric modulator activity at NMDA receptor in Wistar rat hippocampal CA1 neuronal membrane assessed as inhibition of NMDA and glycine induced current response by whole-cell patch clamp technique; assay type: cell membranes; conditions: hippocampal ca1 neurone; summary of the method: as §1
[6] = biological target: T1, Glutamate NMDA receptor (Rattus norvegicus); assay: Negative allosteric modulator activity at NMDA receptor in Wistar rat hippocampal CA1 neuronal membrane assessed as inhibition of NMDA and glycine induced current response at 0.03 uM by whole-cell patch clamp technique; assay type: cell membranes; conditions: Hippocampal CA1 neurone; summary of the method: as §2
[7] = biological target: T1, Glutamate NMDA receptor (Rattus norvegicus); assay: Negative allosteric modulator activity at NMDA receptor in Wistar rat hippocampal CA1 neuronal membrane assessed as inhibition of NMDA and glycine induced current response at 3 uM by whole-cell patch clamp technique; assay type: cell membranes; conditions: Hippocampal CA1 neurone, filed as negative allosteric modulator; summary of the method: as §2
[8] = biological target: T1, Glutamate NMDA receptor (Rattus norvegicus); assay: Negative allosteric modulator activity at NMDA receptor in Wistar rat hippocampal CA1 neuronal membrane assessed as inhibition of NMDA and glycine induced current response at 0.3 uM by whole-cell patch clamp technique; assay type: cell membranes; conditions: Hippocampal CA1 neurone, filed as negative allosteric modulator; summary of the method: as §2

Question: How did the Emax [1] turn out when C[C@H]([C@@H](O)c1ccc(O)cc1)N1CCC(Cc2ccccc2)CC1 was run?
Answer: 62%

Question: For CNCCC(Oc1ccc(C(F)(F)F)cc1)c1ccccc1 (configuration not stated), which Activity [2] is on record?
Answer: Active

Question: How did the inhibition [3] turn out when Oc1ccc(OCC(O)c2ccc(-c3ccccc3)cc2)cc1 (configuration not stated) was run?
Answer: 36%

Question: And the IC50 [4]?
Answer: > 100 µM

Question: What about the IC50 [5] of the same molecule?
Answer: > 30 µM

Question: CS(=O)(=O)Nc1cccc(NCC(O)c2ccc(-c3ccc(Br)cc3)cc2)c1 (configuration not stated) was tested. Which IC50 [4] did it give?
Answer: 1 µM

Question: What about the IC50 [5] of the same molecule?
Answer: 0.05 µM

Question: What about the Emax [1] of the same molecule?
Answer: 78%

Question: Which results are given for CS(=O)(=O)Nc1cccc(NCC(O)c2ccc(-c3ccccc3)cc2)c1 (configuration not stated)?
Answer: IC50 [4]: 5.4 µM; inhibition [6]: 25%; IC50 [5]: 0.1 µM; Emax [1]: 83%; inhibition [7]: 76%; inhibition [8]: 61%

Question: CCNc1cccc(NCC(O)c2ccc(-c3ccccc3)cc2)c1 (configuration not stated) was tested. Which inhibition [3] did it give?
Answer: 10%

Question: What about the IC50 [4] of the same molecule?
Answer: > 100 µM

Question: And the IC50 [5]?
Answer: > 30 µM

Question: OC(COc1ccccc1)c1ccc(-c2ccccc2)cc1 (configuration not stated) was tested. Which inhibition [3] did it give?
Answer: 37%

Question: What about the IC50 [4] of the same molecule?
Answer: > 100 µM

Question: And the IC50 [5]?
Answer: > 30 µM

Question: Which results are given for Oc1cccc(OCC(O)c2ccc(-c3ccccc3)cc2)c1 (configuration not stated)?
Answer: IC50 [4]: 30 µM; IC50 [5]: 5 µM; Emax [1]: 62%

Question: For Oc1cccc(NCC(O)c2ccc(-c3ccccc3)cc2)c1 (configuration not stated), which IC50 [4] is on record?
Answer: 4.2 µM

Question: And the IC50 [5]?
Answer: 0.45 µM

Question: And the Emax [1]?
Answer: 72%

Question: Which results are given for NC(COc1cccc(O)c1)c1ccc(-c2ccccc2)cc1 (configuration not stated)?
Answer: IC50 [4]: 41 µM; IC50 [5]: 5 µM; Emax [1]: 65%

Question: For OC(CNc1ccccc1)c1ccc(-c2ccccc2)cc1 (configuration not stated), which inhibition ([3]; filed as negative allosteric modulator) is on record?
Answer: 42%

Question: And the IC50 [4]?
Answer: > 100 µM

Question: What about the IC50 [5] of the same molecule?
Answer: > 30 µM
